Values after ≈ are worked out from the molar mass of the structure shown.
Assays:
Plasmodium falciparum [1] = assay: Antimalarial activity against chloroquine-resistant Plasmodium falciparum Dd2 assessed as inhibition of parasite growth incubated for 72 hrs by SYBR green I-based DNA quantification assay; format: functional, organism-based; conditions: Dd2, 72 h
Plasmodium falciparum [2] = assay: Antiplasmodial activity against artemisinin-resistant Plasmodium falciparum ARC08-022 assessed as inhibition of parasite growth incubated for 48 hrs by time zero-[3H]hypoxanthine incorporation assay; format: functional, organism-based
Plasmodium falciparum [3] = assay: Selectivity for antiplasmodial activity for chloroquine-resistant Plasmodium falciparum Dd2 over antiplasmodial activity against artemisinin-resistant Plasmodium falciparum ARC08-022; format: functional
[4] = Selectivity index, ratio of EC50 for cytotoxicity against human HepG2 cells to EC50 for antimalarial activity against chloroquine-resistant Plasmodium falciparum Dd2; format: toxicity, cell-based; conditions: read-out: Ratio EC50
Procedure, shortened: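 Human HepG2 hepatoma cells were seeded at 2,500 cells/well and grown 24 h. Serial dilutions of compound (0–40 μM) were then added for another 48 h. […] SI = EC50(HepG2)/EC50(Dd2).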

[5] = Cytotoxicity against human HepG2 cells assessed as reduction in cell viability incubated for 48 hrs by MTS assay; format: toxicity, cell-based
Procedure, shortened: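 HepG2 human hepatoma cells were seeded at 2,500 cells/well in 384-well plates and incubated 24 h. Serial compound dilutions (0–40 μM range) were added, then cells were incubated a further 48 h.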

Plasmodium falciparum [6] = assay: Selectivity for antiplasmodial activity for chloroquine-sensitive Plasmodium falciparum 3D7 over antiplasmodial activity against chloroquine-sensitive Plasmodium falciparum D6; format: functional
Plasmodium falciparum [7] = assay: Selectivity for antiplasmodial activity for chloroquine-resistant Plasmodium falciparum Dd2 over antiplasmodial activity against chloroquine-sensitive Plasmodium falciparum D6; format: functional
Plasmodium falciparum [8] = assay: Antiplasmodial activity against chloroquine-sensitive Plasmodium falciparum D6 assessed as inhibition of parasite growth incubated for 48 hrs by time zero-[3H]hypoxanthine incorporation assay; format: functional, organism-based
Plasmodium falciparum [9] = assay: Selectivity for antiplasmodial activity for chloroquine-sensitive Plasmodium falciparum 3D7 over antiplasmodial activity against artemisinin-resistant Plasmodium falciparum ARC08-022; format: functional
[10] = Octanol-water distribution coefficient, logD of the compound at pH 7.4 by HPLC-based analysis; format: physicochemical
[11] = Octanol-water distribution coefficient, logD of the compound at pH 3 by HPLC-based analysis; format: physicochemical
[12] = Aqueous solubility of the compound at pH 2 by HPLC analysis; format: physicochemical; conditions: aqueous solution
Procedure, shortened: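 Aqueous solubility was measured at pH 2.0 with an in-house HPLC assay. Values are reported as bins: ≤10 μM, 10–20 μM, 20–40 μM, 40–80 μM and ≥80 μM.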

[13] = Aqueous solubility of the compound at pH 6.5; conditions: aqueous solution

OC(CN1CCC2(CC1)CC(O)c1ccc3ccccc3c1O2)c1ccc(F)c(F)c1 (configuration not stated)
EC50 (Plasmodium falciparum [1]): 320 nM
EC50 (Plasmodium falciparum [2]): 1810 nM
Selectivity ratio (Plasmodium falciparum [3]): 3
selectivity ratio [4]: > 53.3
EC50 at 48 h [5]: > 20000 nM
Selectivity ratio (Plasmodium falciparum [6]): 3
Selectivity ratio (Plasmodium falciparum [7]): 3
EC50 (Plasmodium falciparum [8]): 1480 nM
Selectivity ratio (Plasmodium falciparum [9]): 3

OC1CC2(CCN(CCC3CCCCC3)CC2)Oc2c1ccc1ccccc21 (configuration not stated)
EC50 (Plasmodium falciparum [1]): 500 nM
logD [10]: 3.54
logD [11]: 2.97
solubility [12]: 40 µM (≈ 15.2 µg/mL)
EC50 (Plasmodium falciparum [2]): 630 nM
selectivity ratio [4]: 35.1
EC50 at 48 h [5]: 14000 nM
solubility [13]: 20 µM (≈ 7.59 µg/mL)
EC50 (Plasmodium falciparum [8]): 500 nM

O=C1CC2(CCN(CCc3ccc(F)c(F)c3)CC2)Oc2c1ccc1ccccc21
EC50 (Plasmodium falciparum [1]): > 2500 nM
logD [10]: 3.81
logD [11]: 2.56
solubility [12]: ≥ 80 µM
EC50 (Plasmodium falciparum [2]): 860 nM
selectivity ratio [4]: 4
EC50 at 48 h [5]: > 20000 nM
solubility [13]: 10 µM (≈ 4.07 µg/mL)
EC50 (Plasmodium falciparum [8]): 260 nM

Source: ChEMBL document CHEMBL5131470, “Structure-activity and structure-property relationship studies of spirocyclic chromanes with antimalarial activity” (Bioorg Med Chem, 2022)
